Measurements published in ChEMBL document CHEMBL1128568, “Design and structure-activity relationships of C-terminal cyclic neurotensin fragment analogues” (J Med Chem, 1995).
Non-standard residues stand in square brackets, D forms with d. Residues, ends and D or L forms follow the SMILES beside them. NMeR = CN[C@@H](CCCNC(=N)N)C(=O)O; Tle = CC(C)(C)[C@H](N)C(=O)O

Assay: Binding affinity against neurotensin receptor.
Summary of the method: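 Neonatal (10-day postnatal) mouse brain membranes, cerebellum removed, washed by repeated 100000g spins in 5 mM Tris pH 7.5, resuspended 1 g wet weight/mL in 50 mM Tris pH 7.4 with BSA, bacitracin, EDTA, phenanthroline, PMSF. Competition against [3H]NT (0.20 nM final) or [125I-Tyr3]NT (0.21 nM final), 30 min at 25 °C. Separation by filtration on PEI-soaked GF/B filters. Nonspecific binding with 1 μM NT.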

Row | Compound | Ki
1 | CC(C)C[C@H](NC(=O)[C@@H](N)CCC(=O)O)C(=O)N[C@@H](Cc1ccc(O)cc1)C(=O)N[C@@H](CCC(=O)O)C(=O)N[C@@H](CC(N)=O)C(=O)N[C@@H](CCCCN)C(=O)N1CCC[C@H]1C(=O)N(C)[C@@H](CCCN=C(N)N)C(=O)N1C(=O)[C@H](CC(C)C)NC(=O)[C@H](CCC(=O)O)NC(=O)[C@H](Cc2c[nH]c3ccccc23)NC(=O)[C@@H]2CCCN2C(=O)[C@@H]1CCCCN | 770 nM
2 | CC(C)C[C@H](NC(=O)[C@@H](N)CCC(=O)O)C(=O)N[C@@H](Cc1ccc(O)cc1)C(=O)N[C@@H](CCC(=O)O)C(=O)N[C@@H](CC(N)=O)C(=O)N[C@@H](CCCCN)C(=O)N1CCC[C@H]1C(=O)N1C(=O)[C@H](CC(C)C)NC(=O)[C@H](C(C)(C)C)NC(=O)[C@H](Cc2ccc(O)cc2)NC(=O)[C@@H]2CCCN2C(=O)[C@H](CCCCN)NC(=O)[C@H]1CCCN=C(N)N | 440 nM
3 | CC(C)C[C@H](NC(=O)CC[C@@H]1NC(=O)[C@H](Cc2c[nH]c3ccccc23)NC(=O)[C@@H]2CCCN2C(=O)[C@H](C)NC(=O)[C@@H](CCCN=C(N)N)N(C(=O)[C@@H]2CCCN2C(=O)[C@H](CCCCN)NC(=O)[C@H](CC(N)=O)NC(=O)[C@H](CCC(=O)O)NC(=O)[C@H](Cc2ccc(O)cc2)NC(=O)[C@H](CC(C)C)NC(=O)[C@@H](N)CCC(=O)O)C1=O)C(=O)O | > 10000 nM
4 | CC(C)C[C@H](NC(=O)[C@@H](N)CCC(=O)O)C(=O)N[C@@H](Cc1ccc(O)cc1)C(=O)N[C@@H](CCC(=O)O)C(=O)N[C@@H](CC(N)=O)C(=O)N[C@@H](CCCCN)C(=O)N1CCC[C@H]1C(=O)N(C)[C@@H](CCCN=C(N)N)C(=O)N1C(=O)[C@H](CC(C)C)NC(=O)[C@@H](CCC(=O)O)NC(=O)[C@H](Cc2c[nH]c3ccccc23)NC(=O)[C@@H]2CCCN2C(=O)[C@H]1CCCCN | 2500 nM
5 | CC(C)C[C@H](NC(=O)[C@@H]1CSSC[C@@H](NC(=O)[C@H](CCCN=C(N)N)N(C)C(=O)[C@@H]2CCCN2C(=O)[C@H](CCCCN)NC(=O)[C@H](CC(N)=O)NC(=O)[C@H](CCC(=O)O)NC(=O)[C@H](Cc2ccc(O)cc2)NC(=O)[C@H](CC(C)C)NC(=O)[C@@H](N)CCC(=O)O)C(=O)N2CCC[C@@H]2C(=O)N[C@@H](Cc2c[nH]c3ccccc23)C(=O)N1)C(=O)O | 810 nM
6 | CC(C)CC(NC(=O)CC[C@@H]1NC(=O)[C@H](Cc2c[nH]c3ccccc23)NC(=O)[C@@H]2CCCN2C(=O)[C@H](CCCCN)NC(=O)[C@H](CCCN=C(N)N)N(C)C(=O)CN(C(=O)[C@@H]2CCCN2C(=O)[C@H](CCCCN)NC(=O)[C@H](CC(N)=O)NC(=O)[C@H](CCC(=O)O)NC(=O)[C@H](Cc2ccc(O)cc2)NC(=O)[C@H](CC(C)C)NC(=O)[C@@H](N)CCC(=O)O)C1=O)C(=O)O (some centres undefined) | 28 nM
7 | CC(C)C[C@H](NC(=O)[C@H](CCC(=O)O)NC(=O)[C@H](Cc1c[nH]c2ccccc12)NC(=O)[C@@H]1CCCN1C(=O)[C@H](CCCCN)NC(=O)[C@H](CCCN=C(N)N)N(C)C(=O)[C@@H]1CCCN1C(=O)[C@H](CCCCN)NC(=O)[C@H](CC(N)=O)NC(=O)[C@H](CCC(=O)O)NC(=O)[C@H](Cc1ccc(O)cc1)NC(=O)[C@H](CC(C)C)NC(=O)[C@@H](N)CCC(=O)O)C(=O)O (H-ELYENKP[NMeR]KPWEL-OH) | > 10000 nM
8 | CC(C)C[C@H](NC(=O)[C@H]1NC(=O)[C@H](Cc2c[nH]c3ccccc23)NC(=O)[C@H]2CCCN2C(=O)[C@H](NC(=O)[C@H](CCCN=C(N)N)N(C)C(=O)[C@@H]2CCCN2C(=O)[C@H](CCCCN)NC(=O)[C@H](CC(N)=O)NC(=O)[C@H](CCC(=O)O)NC(=O)[C@H](Cc2ccc(O)cc2)NC(=O)[C@H](CC(C)C)NC(=O)[C@@H](N)CCC(=O)O)C(C)(C)SSC1(C)C)C(=O)O | 4400 nM
9 | CC(C)C[C@H](NC(=O)[C@@H](N)CCC(=O)O)C(=O)N[C@@H](Cc1ccc(O)cc1)C(=O)N[C@@H](CCC(=O)O)C(=O)N[C@@H](CC(N)=O)C(=O)N[C@@H](CCCCN)C(=O)N1CCC[C@H]1C(=O)N(C)[C@@H](CCCN=C(N)N)C(=O)N1C(=O)[C@H](CC(C)C)NC(=O)[C@@H](CCC(=O)O)NC(=O)[C@H](Cc2c[nH]c3ccccc23)NC(=O)[C@@H]2CCCN2C(=O)[C@@H]1CCCCN | 1600 nM
10 | CC(=O)N(C(=O)[C@@H]1CCCN1C(=O)[C@H](CCCCN)NC(=O)[C@H](CC(N)=O)NC(=O)[C@H](CCC(=O)O)NC(=O)[C@H](Cc1ccc(O)cc1)NC(=O)[C@H](CC(C)C)NC(=O)[C@@H](N)CCC(=O)O)[C@@H](CCCN=C(N)N)C(=O)N[C@@H](CCCCN)C(=O)N1CCC[C@H]1C(=O)N[C@@H](Cc1c[nH]c2ccccc12)C(=O)N[C@@H](CCC(N)=O)C(=O)N[C@@H](CC(C)C)C(=O)O | 260 nM
11 | CC(C)C[C@H](NC(=O)[C@@H](NC(=O)[C@H](Cc1c[nH]c2ccccc12)NC(=O)[C@@H]1CCCN1C(=O)[C@H](CCCCN)NC(=O)[C@H](CCCN=C(N)N)N(C)C(=O)[C@@H]1CCCN1C(=O)[C@H](CCCCN)NC(=O)[C@H](CC(N)=O)NC(=O)[C@H](CCC(=O)O)NC(=O)[C@H](Cc1ccc(O)cc1)NC(=O)[C@H](CC(C)C)NC(=O)[C@@H](N)CCC(=O)O)C(C)(C)C)C(=O)O (H-ELYENKP[NMeR]KPW[Tle]L-OH) | 0.67 nM
12 | CC(C)C[C@H](NC(=O)[C@H]1NC(=O)[C@H](Cc2c[nH]c3ccccc23)NC(=O)[C@H]2CCCN2C(=O)[C@H](NC(=O)[C@H](CCCN=C(N)N)N(C)C(=O)[C@@H]2CCCN2C(=O)[C@H](CCCCN)NC(=O)[C@H](CC(N)=O)NC(=O)[C@H](CCC(=O)O)NC(=O)[C@H](Cc2ccc(O)cc2)NC(=O)[C@H](CC(C)C)NC(=O)[C@@H](N)CCC(=O)O)CSSC1(C)C)C(=O)O | 83 nM
13 | CC(C)C[C@H](NC(=O)[C@@H](N)CCC(=O)O)C(=O)N[C@@H](Cc1ccc(O)cc1)C(=O)N[C@@H](CCC(=O)O)C(=O)N[C@@H](CC(N)=O)C(=O)N[C@@H](CCCCN)C(=O)N1CCC[C@H]1C(=O)N1C(=O)[C@H](CC(C)C)NC(=O)[C@H](C(C)(C)C)NC(=O)[C@H](Cc2c[nH]c3ccccc23)NC(=O)[C@@H]2CCCN2C(=O)[C@H](CCCCN)NC(=O)[C@@H]1CCCN=C(N)N | 410 nM

Further lines, results first:

Row | Ki | Compound
14 | 830 nM | CC(C)C[C@H](NC(=O)CCC[C@@H]1NC(=O)[C@H](Cc2c[nH]c3ccccc23)NC(=O)[C@@H]2CCCN2C(=O)[C@H](CCCCN)NC(=O)[C@H](CCCN=C(N)N)N(C(=O)[C@@H]2CCCN2C(=O)[C@H](CCCCN)NC(=O)[C@H](CC(N)=O)NC(=O)[C@H](CCC(=O)O)NC(=O)[C@H](Cc2ccc(O)cc2)NC(=O)[C@H](CC(C)C)NC(=O)[C@@H](N)CCC(=O)O)C1=O)C(=O)O
15 | > 10000 nM | CC(C)C[C@H](NC(=O)[C@@H](N)CCC(=O)O)C(=O)N[C@@H](Cc1ccc(O)cc1)C(=O)N[C@@H](CCC(=O)O)C(=O)N[C@@H](CC(N)=O)C(=O)N[C@@H](CCCCN)C(=O)N1CCC[C@H]1C(=O)N1C(=O)[C@H](CCC(=O)O)NC(=O)[C@H](Cc2c[nH]c3ccccc23)NC(=O)[C@@H]2CCCN2C(=O)[C@H](CCCCN)NC(=O)[C@H]1CCCN=C(N)N
16 | > 10000 nM | CC(C)CC(NC(=O)CC[C@H]1NC(=O)[C@H](Cc2c[nH]c3ccccc23)NC(=O)[C@@H]2CCCN2C(=O)[C@H](CCCCN)NC(=O)[C@@H](CCCN=C(N)N)N(C(=O)[C@@H]2CCCN2C(=O)[C@H](CCCCN)NC(=O)[C@H](CC(N)=O)NC(=O)C(CCC(=O)O)NC(=O)[C@H](Cc2ccc(O)cc2)NC(=O)[C@H](CC(C)C)NC(=O)C(N)CCC(=O)O)C1=O)C(=O)O (stereo in doubt)
17 | 910 nM | CC(C)C[C@H](NC(=O)C[C@@H]1NC(=O)[C@H](Cc2c[nH]c3ccccc23)NC(=O)[C@@H]2CCCN2C(=O)[C@H](CCCCN)NC(=O)[C@@H](CCCN=C(N)N)N(C(=O)[C@@H]2CCCN2C(=O)[C@H](CCCCN)NC(=O)[C@H](CC(N)=O)NC(=O)[C@H](CCC(=O)O)NC(=O)[C@H](Cc2ccc(O)cc2)NC(=O)[C@H](CC(C)C)NC(=O)[C@@H](N)CCC(=O)O)C1=O)C(=O)O
18 | 250 nM | CC(C)C[C@H](NC(=O)[C@@H](N)CCC(=O)O)C(=O)N[C@@H](Cc1ccc(O)cc1)C(=O)N[C@@H](CCC(=O)O)C(=O)N[C@@H](CC(N)=O)C(=O)N[C@@H](CCCCN)C(=O)N1CCC[C@H]1C(=O)N1C(=O)[C@H](CCC(=O)NCC(=O)O)NC(=O)[C@H](Cc2c[nH]c3ccccc23)NC(=O)[C@@H]2CCCN2C(=O)[C@H](CCCCN)NC(=O)[C@H]1CCCN=C(N)N
19 | 16 nM | CC(C)C[C@H](NC(=O)CC[C@@H]1NC(=O)[C@H](Cc2c[nH]c3ccccc23)NC(=O)[C@@H]2CCCN2C(=O)[C@H](CCCCN)NC(=O)[C@@H](CCCN=C(N)N)N(C(=O)[C@@H]2CCCN2C(=O)[C@H](CCCCN)NC(=O)[C@H](CC(N)=O)NC(=O)[C@H](CCC(=O)O)NC(=O)[C@H](Cc2ccc(O)cc2)NC(=O)[C@H](CC(C)C)NC(=O)[C@@H](N)CCC(=O)O)C1=O)C(=O)O
